This note sets out measurements from ChEMBL document CHEMBL1148335, “Design and synthesis of potent inhibitors of the malaria aspartyl proteases plasmepsin I and II. Use of solid-phase synthesis to explore novel statine motifs” (J Med Chem, 2004).

The structures appear in SMILES notation. Where only a bound is given, the exact number is not on record here.

For one assay, the target named is Plasmepsin II (Plasmodium falciparum, UniProt P46925). Put plainly: In vitro inhibition of aspartic protease plasmepsin (Plm) II of Plasmodium falciparum. A digest of the protocol: (§1)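 Fluorogenic DABCYL-Glu-Arg-Nle-Phe-Leu-Ser-Phe-Pro-EDANS substrate at 3 µM in 100 mM sodium acetate pH 4.5, 10% glycerol, 0.01% Tween 20. Inhibitors were serially diluted in DMSO and added just before substrate, at 1% final DMSO. Fluorescence increase was read over a linear 10 min. IC50 came from a competitive Langmuir fit, and Ki = IC50/(1+[S]/Km), with Km from Michaelis-Menten.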
Chain of Plasmepsin II (P46925 whole entry): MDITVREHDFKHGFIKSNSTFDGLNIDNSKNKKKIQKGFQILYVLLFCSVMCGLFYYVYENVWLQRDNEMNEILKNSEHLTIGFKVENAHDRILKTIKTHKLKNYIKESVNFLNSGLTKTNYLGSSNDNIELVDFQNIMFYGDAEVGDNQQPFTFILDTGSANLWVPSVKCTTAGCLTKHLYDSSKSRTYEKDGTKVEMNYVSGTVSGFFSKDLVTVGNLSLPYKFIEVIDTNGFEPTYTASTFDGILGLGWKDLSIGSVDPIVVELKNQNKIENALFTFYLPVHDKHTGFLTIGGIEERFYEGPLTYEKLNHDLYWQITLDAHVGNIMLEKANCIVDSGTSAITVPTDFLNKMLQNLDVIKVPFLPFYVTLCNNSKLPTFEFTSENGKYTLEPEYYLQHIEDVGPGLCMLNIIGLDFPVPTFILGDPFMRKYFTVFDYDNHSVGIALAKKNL

The target of another assay is Cathepsin D (Homo sapiens, UniProt P07339). Put plainly: In vitro inhibition of human liver cathepsin D. A digest of the protocol:
as §1

The subject of assay [1] is Plasmodium falciparum. Put plainly: Growth inhibition of Plasmodium falciparum infected human erythrocytes at 5 uM. The format is functional. The gist of the method: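 P. falciparum clone 3D7 was used as a highly synchronous early-trophozoite culture at ~1% haematocrit and 1% parasitaemia, with [3H]hypoxanthine at 10 µCi/ml. Compound was added at 1–5 µM final, with DMSO at most 1% v/v. Cultures grew 37 °C, 30 h, to schizonts, then were harvested onto filters for β-counting. Radioactivity was expressed relative to DMSO-only wells, from four independent experiments.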

The target in a further assay is Plasmepsin I (Plasmodium falciparum, UniProt P39898). Put plainly: In vitro inhibition of aspartic protease plasmepsin-1 (Plm) of Plasmodium falciparum. The gist of the method:
as §1

Assay [2] deals with Plasmodium falciparum. The assay can be described thus: Growth inhibition of Plasmodium falciparum infected human erythrocytes at 20 uM. It is filed as functional.

Chain of Plasmepsin I (P39898 whole entry): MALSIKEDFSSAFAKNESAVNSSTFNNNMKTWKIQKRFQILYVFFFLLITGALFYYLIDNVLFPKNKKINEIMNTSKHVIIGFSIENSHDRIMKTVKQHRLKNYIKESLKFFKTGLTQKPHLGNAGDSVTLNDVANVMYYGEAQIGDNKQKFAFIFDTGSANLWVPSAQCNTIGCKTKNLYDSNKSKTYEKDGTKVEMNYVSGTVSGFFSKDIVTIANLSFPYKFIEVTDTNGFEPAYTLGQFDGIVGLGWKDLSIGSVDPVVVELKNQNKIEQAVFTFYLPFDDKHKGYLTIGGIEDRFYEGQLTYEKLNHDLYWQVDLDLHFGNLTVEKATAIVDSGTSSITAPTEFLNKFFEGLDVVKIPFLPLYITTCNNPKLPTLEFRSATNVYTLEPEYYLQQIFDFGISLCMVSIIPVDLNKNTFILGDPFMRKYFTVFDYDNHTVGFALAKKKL
Chain of Cathepsin D (P07339 65-162 limits assumed): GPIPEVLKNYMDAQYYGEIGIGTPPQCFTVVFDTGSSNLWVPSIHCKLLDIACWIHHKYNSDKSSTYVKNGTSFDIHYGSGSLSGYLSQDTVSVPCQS
Chain of Cathepsin D (P07339 169-412 limits assumed): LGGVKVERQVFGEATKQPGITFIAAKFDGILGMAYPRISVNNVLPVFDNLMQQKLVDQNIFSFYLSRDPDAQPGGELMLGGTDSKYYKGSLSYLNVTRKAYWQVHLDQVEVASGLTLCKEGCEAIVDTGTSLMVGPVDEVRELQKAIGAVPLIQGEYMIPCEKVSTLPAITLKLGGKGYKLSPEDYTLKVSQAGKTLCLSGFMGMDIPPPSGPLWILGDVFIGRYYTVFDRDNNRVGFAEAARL

One may read the Ki as a dissociation constant, usually derived from enzyme kinetics or from competition with a known ligand. Read a low Ki as tighter binding. Usually inhibition stands for the change of the read-out against control, counted positive when it falls. `CC(C)C[C@H](NC(=O)[C@H](C)NC(=O)C[C@H](O)[C@H](CCc1ccccc1)NC(=O)[C@@H](NC(=O)c1ccccn1)C(C)C)C(N)=O`: the inhibition constant (Ki) worked out at 0.046 µM at Plasmepsin II, 0.98 µM at Cathepsin D and 0.027 µM at Plasmepsin I. Moreover, 5 µM produced 41% inhibition in the assay on Plasmodium falciparum [1].
As for `O=C(C[C@H](O)[C@H](COCc1ccc(Br)cc1)NC(=O)c1c(F)cc(F)cc1F)NC1CCCCC1`, the inhibition constant Ki at Plasmepsin II is 0.23 µM; at Cathepsin D it was above 5.9 µM; at Plasmepsin I, 0.822 µM.
Take `CC(C)C[C@H](NC(=O)[C@H](C)NC(=O)C[C@H](O)[C@H](COCc1ccc(Br)cc1)NC(=O)c1c(F)cc(F)cc1F)C(N)=O`: the Ki on Plasmepsin II was 0.01 µM; on Cathepsin D it was above 4 µM; at Plasmepsin I, 0.0034 µM.
Regarding `COc1cccc(CCNC(=O)C[C@H](O)[C@H](COCc2ccc(Br)cc2)NC(=O)[C@@H](NC(=O)c2ccccn2)C(C)C)c1`, the inhibition constant (Ki) on Plasmepsin II came out at 0.029 µM; at Cathepsin D, 0.14 µM; at Plasmepsin I it was 0.0067 µM. The compound also displayed an inhibition at 5 µM with Plasmodium falciparum [1] of 25%.
`CC(C)[C@H](NC(=O)c1ccccn1)C(=O)N[C@@H](COCc1ccc(Br)cc1)[C@@H](O)CC(=O)NC1CCCCC1`: the figures for the inhibitory constant (Ki) on Plasmepsin II, at Cathepsin D and at Plasmepsin I were 0.025 µM, 0.217 µM and 0.0041 µM, respectively. The same compound registered an inhibition at 5 µM in the assay with Plasmodium falciparum [1] of 21%.
`COCCCNC(=O)C[C@H](O)[C@H](COCc1ccc(Br)cc1)NC(=O)[C@@H](NC(=O)c1ccccn1)C(C)C`: the Ki is 0.248 µM at Plasmepsin II, above 4 µM at Cathepsin D and 0.049 µM on Plasmepsin I.
For `CC(C)C[C@H](NC(=O)[C@H](C)NC(=O)C[C@H](O)[C@H](COCc1ccc(Br)cc1)NC(=O)c1ccc(Cl)c(Cl)c1)C(N)=O` the same measures were 0.091 µM, 1.81 µM and 0.032 µM.
Take `CC(C)[C@H](NC(=O)c1ccccn1)C(=O)N[C@@H](COCc1ccc(Br)cc1)[C@@H](O)CC(=O)NCCNc1ccccc1`: the results for the Ki on Plasmepsin II, at Cathepsin D and at Plasmepsin I were 0.074 µM, 0.265 µM and 0.0089 µM, respectively. The compound further came in with an inhibition at 5 µM with Plasmodium falciparum [1] of 25%.
As for `CC(C)C[C@H](NC(=O)[C@H](C)NC(=O)C[C@H](O)[C@H](COCc1ccc(Br)cc1)NC(=O)[C@@H](NC(=O)c1ccccn1)C(C)C)C(N)=O`, the figures for the inhibitory constant (Ki) at Plasmepsin II, on Cathepsin D and at Plasmepsin I were 0.0022 µM, 0.0049 µM and 0.0005 µM, respectively.
For the compound `CC(C)[C@H](NC(=O)c1ccccn1)C(=O)N[C@@H](COCc1ccc(Br)cc1)[C@@H](O)CC(=O)NCc1ccc(C#N)cc1`, the figures for the Ki at Plasmepsin II, at Cathepsin D and at Plasmepsin I were 0.256 µM, 0.623 µM and 0.053 µM, respectively.
For `CC(C)C[C@H](NC(=O)[C@H](C)NC(=O)C[C@H](O)[C@H](COCc1ccc(Br)cc1)NC(=O)Cc1cccs1)C(N)=O` the same measures were 0.348 µM, 0.035 µM and 0.024 µM.
With `CC(C)C[C@H](NC(=O)[C@H](C)NC(=O)C[C@H](O)[C@H](COCc1ccc(Br)cc1)NC(=O)[C@@H]1Cc2ccccc2N1)C(N)=O`, the Ki on Plasmepsin II amounted to 0.144 µM; on Cathepsin D, 0.322 µM; at Plasmepsin I it was 0.059 µM. This compound returned an inhibition at 5 µM in the assay on Plasmodium falciparum [1] of 16%.
In turn, `CC(C)C[C@H](NC(=O)[C@H](C)NC(=O)C[C@H](O)[C@H](Cc1ccccc1)NC(=O)[C@@H](NC(=O)c1ccccn1)C(C)C)C(N)=O` showed an inhibition at 20 µM in the assay on Plasmodium falciparum [2] of 54%.
For the compound `CC(C)[C@H](NC(=O)c1ccccn1)C(=O)N[C@@H](COCc1ccc(Br)cc1)[C@@H](O)CC(=O)NCc1ccccc1`, the inhibition constant (Ki) was found to be 0.041 µM on Plasmepsin II, 0.586 µM at Cathepsin D and 0.0039 µM on Plasmepsin I.
Regarding `CCCCNC(=O)C[C@H](O)[C@H](COCc1ccc(Br)cc1)NC(=O)[C@@H](NC(=O)c1ccccn1)C(C)C`, the Ki on Plasmepsin II was 0.068 µM; at Cathepsin D it was 0.473 µM; at Plasmepsin I, 0.0081 µM.
The matching figures for `CC(C)[C@H](NC(=O)c1ccccn1)C(=O)N[C@@H](COCc1ccc(Br)cc1)[C@@H](O)CC(=O)NCCCc1ccccc1`: 0.03 µM, 0.459 µM and 0.0054 µM.
For `COc1cccc(CCNC(=O)C[C@H](O)[C@H](COCc2ccc(Br)cc2)NC(=O)c2c(F)cc(F)cc2F)c1` the same measures were 0.39 µM, above 5.9 µM and 0.619 µM.
Regarding `CC(C)C[C@H](NC(=O)[C@H](C)NC(=O)C[C@H](O)[C@H](COCc1ccc(Br)cc1)NC(=O)C(c1ccccc1)c1ccccc1)C(N)=O`, the inhibition constant Ki at Plasmepsin II turned out to be 0.139 µM; at Cathepsin D it was 0.052 µM; on Plasmepsin I, 0.057 µM. In the assay with Plasmodium falciparum [1], this compound registered an inhibition at 5 µM of 10%.
On to `CC(C)C[C@H](NC(=O)[C@H](C)NC(=O)C[C@H](O)[C@H](COCc1ccc(Br)cc1)NC(=O)CC(c1ccccc1)c1ccccc1)C(N)=O`, for which the Ki came to 0.284 µM on Plasmepsin II, 0.1 µM at Cathepsin D and 0.04 µM on Plasmepsin I.
On to `CC(C)C[C@H](NC(=O)[C@H](C)NC(=O)C[C@H](O)[C@H](COCc1ccccc1)NC(=O)[C@@H](NC(=O)c1ccccn1)C(C)C)C(N)=O`, for which the Ki at Plasmepsin II amounted to 0.011 µM; at Cathepsin D, 0.041 µM; at Plasmepsin I, 0.0054 µM. For the same compound, in the assay on Plasmodium falciparum [1], at 5 µM the inhibition was 37%.
`CC(C)C[C@H](NC(=O)[C@H](C)NC(=O)C[C@H](O)[C@H](COCc1ccc(Br)cc1)NC(=O)[C@H](NC(=O)c1ccccn1)C(C)C)C(N)=O`: the Ki on Plasmepsin II was determined as 0.015 µM; at Cathepsin D it was 0.041 µM; at Plasmepsin I it was 0.0064 µM. This compound gave an inhibition at 5 µM with Plasmodium falciparum [1] of 50%.
On to `CC(C)C[C@H](NC(=O)[C@H](C)NC(=O)C[C@H](O)[C@H](COCc1ccc(Br)cc1)NC(=O)c1ccc2c(c1)OCO2)C(N)=O`, for which the inhibition constant Ki was 0.131 µM at Plasmepsin II, above 5.9 µM at Cathepsin D and 0.029 µM at Plasmepsin I.
